Measured values pooled from the literature.
Compare with care: the assays were run in different laboratories.
Target: Protein-tyrosine kinase 6 (PTK6, Homo sapiens, UniProt Q13882)

| SMILES | observed | action | technique | concentration | quantity | value |
| --- | --- | --- | --- | --- | --- | --- |
| CNC(=O)Nc1ccc2c(c1)[C@@]1(CC2)OC(=O)N(CC(=O)N(Cc2ccc(F)cc2)[C@@H](C)C(F)(F)F)C1=O | cell-free assay | – | competition with immobilised ligand | 1 µM | remaining binding | 90% |
| COc1cc(Nc2cnc(C#N)c(O[C@H](C)CN(C)C)n2)ncc1-c1cnn(C)c1 | enzyme activity | inhibitor | radiometric | 10 µM | remaining activity | 91% |
| Cc1cnc(NC2CCOCC2)nc1-n1cnc(C(=O)NC(CN)c2cc(F)cc(Cl)c2)c1 (stereo not drawn) | enzyme activity | inhibitor | radiometric | 1 µM | remaining activity | 127% |
| COc1cc2nccc(Oc3ccc(NC(=O)c4c5n(n(-c6ccc(F)cc6)c4=O)CCCC5)cc3)c2cc1OC | enzyme activity | inhibitor | – | 0.1 µM | inhibition | 37% |
| COc1cc(/C=C/C(=O)CC(=O)/C=C/c2ccc(O)c(OC)c2)ccc1O | enzyme activity | inhibitor | – | 1 µM | activity vs control | 85% |
| CCN(CC)CCNC(=O)c1c(C)[nH]c(/C=C2\C(=O)Nc3ccc(F)cc32)c1C | enzyme activity | inhibitor | – | 0.3 µM | inhibition | 6% |
| O=C1Nc2ccc(Cl)cc2C1=Cc1cc(Cl)c(O)c(Cl)c1 | cell-free assay | – | – | 0.5 µM | remaining signal | 73.8% |
| Cc1ccc(NC(=O)c2ccc(C)c(C(F)(F)F)c2)cc1C#Cc1nn(C2CCC(O)CC2)c2ncnc(N)c12 (stereo not drawn) | cell-free assay | – | – | 10 µM | remaining signal | -1% |
| FC(F)(F)Oc1cccc(-c2cnc3ccc(-c4ccncc4)nn23)c1 | enzyme activity | inhibitor | radiometric | 5 µM | activity vs control | 70% |
| CS(=O)(=O)CCNCc1ccc(-c2ccc3ncnc(Nc4ccc(OCc5cccc(F)c5)c(Cl)c4)c3c2)o1 | cell-free assay | – | – | 0.5 µM | remaining signal | 103% |
| COc1cc2ncnc(Nc3ccc(Oc4ccccc4)cc3C)c2cc1OC | enzyme activity | inhibitor | – | 1 µM | inhibition | 95% |
| O=C(Nc1cnn(-c2csc(C(=O)NC3COC3)c2)c1)Nc1c(F)cccc1Cl | enzyme activity | inhibitor | – | 5 µM | remaining activity | 85.7% |
| CN(C)C1CCN(CC#Cc2nn(C3CCCC3)c3nc(NCc4ccccc4)ncc23)C1 (stereo not drawn) | enzyme activity | inhibitor | FRET | 1 µM | inhibition | 1% |
| NS(=O)(=O)c1cc(NC(=O)C2(c3ccccc3Cl)CC2)ccc1Oc1cccc(Cl)c1 | cell-free assay | – | competition with immobilised ligand | 1 µM | remaining binding | 99% |
| COc1cc(Cl)c(C(=O)N[C@@H](CN[C@H]2CC[C@@H](N)CC2)Cc2ccc(C#N)cc2)cc1-c1ccc(CN[C@H](C)c2ccc(C)cc2)o1 | enzyme activity | inhibitor | – | 1 µM | remaining activity | 98% |
| CS(=O)(=O)N1CCCC(NC(=O)[C@H](CCC2CCCCC2)NC(=O)c2ccc(CNc3ncnc4c3nnn4-c3ccccc3)cc2)C1 (stereo partly drawn) | cell-free assay | – | competition with immobilised ligand | 0.1 µM | remaining binding | 76% |
| CCN(CC)c1ccc(C2=NNC(=O)CC2C)cc1[N+](=O)[O-] (stereo not drawn) | enzyme activity | inhibitor | – | 10 µM | remaining activity | 105% |
| CN(c1ccnc(CNc2nc(Nc3ccc4c(c3)CC(=O)N4)ncc2C(F)(F)F)n1)S(C)(=O)=O | cell-free assay | – | competition with immobilised ligand | 1 µM | remaining binding | 100% |
| CNC(=O)c1cc(Oc2ccc(NC(=O)Nc3ccc(Cl)c(C(F)(F)F)c3)cc2)ccn1 | enzyme activity | inhibitor | – | 10 µM | inhibition | 58% |
| O=C(N1CCS(=O)(=O)CC1)N1C[C@H](c2ccc(OC(F)(F)F)cc2)C[C@H](c2nc(C3CC3)no2)C1 | cell-free assay | – | competition with immobilised ligand | 1 µM | remaining binding | 100% |
| CC(C)(C)c1nc(-c2cccc(NS(=O)(=O)c3c(F)cccc3F)c2F)c(-c2ccnc(N)n2)s1 | enzyme activity | inhibitor | radiometric | 1 µM | remaining activity | 26% |
| CCC(=O)N[C@H]1CC[C@@H](C(=O)N(C)c2ccc(-c3nc4ccccc4o3)cc2)C1 | cell-free assay | – | competition with immobilised ligand | 1 µM | remaining binding | 100% |
| CC(C)(O)[C@H]1CC[C@H](Nc2ccc3ncc(-c4cccc(C(F)(F)F)c4)n3n2)CC1 | enzyme activity | inhibitor | – | 1 µM | remaining activity | 50.4% |
| O=C(O)[C@@H]1[C@@H](Cn2nnc3ccccc3c2=O)CC[C@H]1C(=O)c1ccc(OCCC2CCOCC2)cc1 | cell-free assay | – | competition with immobilised ligand | 1 µM | remaining binding | 99% |
| Cc1ccc(Nc2nccc(N(C)c3ccc4c(C)n(C)nc4c3)n2)cc1S(N)(=O)=O | enzyme activity | inhibitor | – | 0.3 µM | inhibition | 23% |
| CS(=O)(=O)c1cc(C2(NC(=O)c3cncc4c3cnn4-c3ccc(F)cc3)CC2)ccn1 | cell-free assay | – | competition with immobilised ligand | 1 µM | remaining binding | 80% |
| Cc1ccc(C(=O)Nc2ccc(CN3CCN(C)CC3)c(C(F)(F)F)c2)cc1C#Cc1cnc2cccnn12 | enzyme activity | inhibitor | – | 23.5 nM | remaining activity | 95% |
